Results of several laboratories.
Lines come from different studies, so protocols differ.
Target: Serine/threonine-protein kinase DCLK1 (DCLK1, Homo sapiens, UniProt O15075)
One construct used (O15075 1-740): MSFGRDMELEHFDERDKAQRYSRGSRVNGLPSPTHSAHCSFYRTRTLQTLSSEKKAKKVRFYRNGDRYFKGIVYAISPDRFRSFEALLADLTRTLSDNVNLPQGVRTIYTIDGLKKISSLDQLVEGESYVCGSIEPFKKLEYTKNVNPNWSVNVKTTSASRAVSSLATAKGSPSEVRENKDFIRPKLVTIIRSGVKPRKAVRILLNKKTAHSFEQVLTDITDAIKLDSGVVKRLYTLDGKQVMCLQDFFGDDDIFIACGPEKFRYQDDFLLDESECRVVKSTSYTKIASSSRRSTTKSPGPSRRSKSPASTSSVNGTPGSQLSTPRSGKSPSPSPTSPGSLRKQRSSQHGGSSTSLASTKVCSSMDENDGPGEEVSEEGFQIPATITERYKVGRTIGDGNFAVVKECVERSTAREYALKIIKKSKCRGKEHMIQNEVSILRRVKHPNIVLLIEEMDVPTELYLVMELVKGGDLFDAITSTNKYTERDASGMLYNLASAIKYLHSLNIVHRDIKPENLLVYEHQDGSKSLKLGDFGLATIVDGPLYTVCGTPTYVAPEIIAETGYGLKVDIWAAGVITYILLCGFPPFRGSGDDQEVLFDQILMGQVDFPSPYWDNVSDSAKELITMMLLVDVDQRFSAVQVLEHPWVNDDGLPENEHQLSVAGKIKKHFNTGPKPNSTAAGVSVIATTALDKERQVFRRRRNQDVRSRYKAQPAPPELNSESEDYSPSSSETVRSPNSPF

SMILES	effect on	mode	method	concentration	endpoint	result
CN1CCN(C(=O)c2ccc(NC(=O)Nc3ccc(N(C)c4ccnc(Nc5ccc(CS(C)(=O)=O)cc5)n4)cc3)cc2)CC1	binding	–	competition with immobilised ligand	1 µM	remaining binding	97%
C1=C/COCc2cc(ccc2OCCN2CCCC2)Nc2nccc(n2)-c2cccc(c2)COC/1	cell-free assay	–	–	0.1 µM	remaining signal	100%
CC#CC(=O)N1CCC[C@H]1c1nc(-c2ccc(C(=O)Nc3ccccn3)cc2)c2c(N)nccn12	enzyme activity	inhibitor	–	1 µM	inhibition	15%
CCCCC(=O)Nc1ccc(-c2ccc3ncn(CCC)c(=O)c3c2)cn1	binding	–	competition with immobilised ligand	0.5 µM	remaining binding	68%
C[C@H]1CC[C@H](n2c3cnccc3c3cnc(Nc4ccc5c(n4)CCN(C(=O)CO)C5)nc32)CC1	cell-free assay	–	–	1 µM	remaining signal	75%
C=CC(=O)N1CCC([C@@H]2CCNc3c(C(N)=O)c(-c4ccc(Oc5ccccc5)cc4)nn32)CC1	enzyme activity	inhibitor	–	1 µM	inhibition	41%
N#Cc1ccc(NC(=O)Nc2ccccc2)cc1	cell-free assay	–	competition with immobilised ligand	25 µM	remaining binding	91%
COc1ccc2oc(-c3ccc4nc(N)oc4c3)c/c(=N\c3ccccc3NC(=O)CCN)c2c1	binding	–	–	1 µM	remaining binding	96%
CC(C)S(=O)(=O)c1ccc2nccc(Nc3ccc4sc(C5CCCC5)nc4c3)c2c1	enzyme activity	inhibitor	–	1 µM	activity vs control	102%
